Results taken from ChEMBL document CHEMBL4325875, “Computer-aided design, synthesis and biological characterization of novel inhibitors for PKMYT1” (Eur J Med Chem, 2019).

Tests used:
[1] = target: T1, Membrane-associated tyrosine- and threonine-specific cdc2-inhibitory kinase (Homo sapiens) (UniProt Q99640); assay: Displacement of (6-FAM)KI(pY)VV from PKMYT1 kinase domain (unknown origin) at 20 uM by fluorescence polarization binding assay relative to control
T1 sequence (whole entry): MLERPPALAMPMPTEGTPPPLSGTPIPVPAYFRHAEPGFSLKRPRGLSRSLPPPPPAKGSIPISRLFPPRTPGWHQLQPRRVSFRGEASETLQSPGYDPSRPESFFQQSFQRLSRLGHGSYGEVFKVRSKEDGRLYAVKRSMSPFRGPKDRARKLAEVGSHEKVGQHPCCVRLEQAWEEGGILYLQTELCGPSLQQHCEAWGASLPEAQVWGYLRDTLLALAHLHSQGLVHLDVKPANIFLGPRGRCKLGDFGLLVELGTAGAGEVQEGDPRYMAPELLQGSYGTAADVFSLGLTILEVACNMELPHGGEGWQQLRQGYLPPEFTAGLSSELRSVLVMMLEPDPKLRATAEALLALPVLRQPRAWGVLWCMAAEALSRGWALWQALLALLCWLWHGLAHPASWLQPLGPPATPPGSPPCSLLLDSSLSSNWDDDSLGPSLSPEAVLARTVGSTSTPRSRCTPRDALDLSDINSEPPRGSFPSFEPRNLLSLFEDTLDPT
In short: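 PKMYT1 kinase domain (recombinantly expressed and purified) used in a fluorescence anisotropy binding assay with a fluorescently labelled ATP-competitive tracer. Each compound screened at 20 μM in triplicate. Dasatinib 10 μM served as inhibitory control and 1% DMSO as vehicle control. Compounds giving >60% tracer displacement were retested at 20 and 5 μM in triplicate.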

[2] = target: T2, Membrane-associated tyrosine- and threonine-specific cdc2-inhibitory kinase (Homo sapiens, UniProt Q99640); assay: […] from PKMYT1 kinase domain (unknown origin) by fluorescence polarization binding assay
T2 sequence (Q99640 whole entry): T1 sequence (whole entry)

[3] = target: T2, Membrane-associated tyrosine- and threonine-specific cdc2-inhibitory kinase; assay: Displacement of (6-FAM)KI(pY)VV from full length PKMYT1 (unknown origin) by fluorescence polarization immuno assay
In short: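 Full-length PKMYT1, expressed and purified, was tested in the fluorescence polarization-based activity assay (FPIA) to give IC50 and Ki. Controls were 10 μM dasatinib and 1% DMSO. Anisotropy r was calculated, and Δr was taken as the difference between the PKMYT1 reaction and the reaction without PKMYT1. Data are given as means ± SEM.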

| inhibition [1] | IC50 [2] | IC50 [3] | Ki [2] | SMILES |
| --- | --- | --- | --- | --- |
| 21.1% | – | – | – | Oc1cccc(Nc2nc(Nc3ccc(N4CCOCC4)cc3)ncc2Br)c1 |
| 27% | – | – | – | COc1ccc(Nc2nc(Nc3ccc(N4CCOCC4)cc3)ncc2Br)cc1O |
| < 10% | – | – | – | Cc1ccc(Nc2nc(Nc3ccc(N4CCOCC4)cc3)ncc2OCc2ccccc2)cc1O |
| 100% | 6030 nM | 1550 nM | – | CSc1cnc(Nc2ccc(N3CCOCC3)cc2)nc1Nc1cccc(O)c1 |
| 75% | 6030 nM | 617 nM | – | Oc1cccc(Nc2nc(Nc3ccc(N4CCOCC4)cc3)ncc2Cl)c1 |
| < 10% | – | – | – | Oc1ccc(Cl)c(Nc2nc(Nc3ccc(N4CCOCC4)cc3)ncc2Cl)c1 |
| < 10% | – | – | – | Cc1cnc(Nc2ccc(N3CCOCC3)cc2)nc1Nc1cccc(O)c1 |
| 26.7% | – | – | – | Cc1ccc(Nc2nc(Nc3ccc(N4CCOCC4)cc3)ncc2Br)cc1O |
| < 10% | – | – | – | Cc1cnc(Nc2ccc(N3CCOCC3)cc2)nc1Nc1cc(O)ccc1Cl |
| – | – | – | 1350 nM | Cc1cc(Nc2ncc3cc(-c4c(Cl)cccc4Cl)c(=O)n(C)c3n2)ccc1F |
| < 10% | – | – | – | Oc1cccc(Nc2nc(Nc3ccc(N4CCOCC4)cc3)nc3c2SCC3)c1 |
| 74.8% | – | – | – | COc1cnc(Nc2ccc(N3CCOCC3)cc2)nc1Nc1cccc(O)c1 |
| 39.7% | – | – | – | COc1ccc(Nc2nc(Nc3ccc(N4CCOCC4)cc3)ncc2OC)cc1O |
| 100% | 9330 nM | 309 nM | – | COc1cnc(Nc2ccc(N3CCOCC3)cc2)nc1Nc1ccc(C)c(O)c1 |
| 100% | 6310 nM | 955 nM | – | CNC(=O)c1ccccc1Nc1nc(Nc2ccc(N3CCOCC3)cc2)ncc1OC |
| 13% | – | – | – | CSc1cnc(Nc2ccc(N3CCOCC3)cc2)nc1Nc1cc(C)ccc1Cl |
